According to the RNAGym collection of RNA variant scans (doi:10.1126/science.aae0568):
This sample holds only a part of the variants without activity.

B1: tRNA (parent)
chain: GUUCCGUUGGCGUAAUGGUAACGCGUCUCCCUCCUAAGGAGAAGACUGCGGGUUCGAGUCCCGUACGGAACG

Variants of: B1
Test: yeast fitness relative to wild type (ratio to wild type); higher = fitter; tRNA-Arg(CCU), competitive growth, 37 C, YPD
Summary of the method: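 Amplicons of the tRNA-Arg(CCU) gene were sequenced, 100-nucleotide paired-end, from the start population and from each end population of a pooled yeast competition. The competition, in six parallel replicates, lasted 24 hours in YPD at 37°C. Fitness relative to wild type was calculated from changes in genotype frequencies. Genotypes had to have ≥ 100 starting reads, and estimates < 0.5 were set to 0.5.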

Row | Variant | yeast fitness
1 | GAUCCGUUGGCGACAUGGUAACGCGUCUCCCUUCUAAGGAGAAGACUGCGGGUUCGAGUCCCGUACGGAACG [U2A U13A A14C C33U] | ≤ 0.5
2 | GAUCCGUUGGCGUAAUGGUAACGCGUCUCCCUCCUAAGGAGAAGACGGCCGGUUCGAGUCCCGUACGGAACG [U2A U47G G50C] | ≤ 0.5
3 | GCUCCGUUGGCGUGAUGGUAACGCGUCUCCCUCCUAAGGAGAAGAUUGCGGGUUCGAGUCCCGUACGGAACG [U2C A14G C46U] | 0.669
4 | GAUCCGUUGGCGUAAAGGUAACGCGUCUCCCUCCUAAGGAGAAGACUGCGGGUUCCGGUCCUGUACGGAACG [U2A U16A G56C A57G C62U] | ≤ 0.5
5 | GAUCCGUUGGCGUAAUGGUAACGCGUCUCCCACCUAAGGAGAAGACUGCGGGUUCGAGUCCCGUACAGAACG [U2A U32A G67A] | ≤ 0.5
6 | GAUCCGUUGGCGUAAUGGUAACGCGUCUCCCUCCUAAGGAGAAGACUGCGGGUACGAGUCCCGUACGGAACG [U2A U54A] | 0.613
7 | GAUCCGUUGGCGUAAUGGUAACGCGUCUCCCUCCUAAGGAGAAGACUGCGGGUUCGAGUCCCGAACGGAUCG [U2A U64A A70U] | 1.06
8 | GAUCCGUUGGCGUAAGGGUAACGCGUCUCCCUCCUAAGGACAAGACUGCGGGUUCGAGUCCCGUACGGAACG [U2A U16G G41C] | 0.649
9 | GAUCCGUUGGCGGGAUGGUAACGCGUCACCCUCCUUAGGAGAAGUCUGCGGGUUCGGGUCCCGUACGGAACG [U2A U13G A14G U28A A36U A45U A57G] | ≤ 0.5
10 | GAUCCGUUGGCGCAAUGGGAAUGCGUCUCCUUCCUAAGGUGAAGACUGCGGGUUCGAGUCCCGUACAGAACG [U2A U13C U19G C22U C31U A40U G67A] | ≤ 0.5
11 | GAUCCGUUGGCGUAAAGGUAACGCGUCUCCGUCCUAAGGAGAAGACUGCGGGUUCGAGUCCCGUACGGAACG [U2A U16A C31G] | 0.875
12 | GAUCCGUUGGCGUAAUGGUAACGCGUCUCCCCACUAAGGAGAAGACUGCGCGUUCGAGUCCCGUACGAAACG [U2A U32C C33A G51C G68A] | ≤ 0.5
13 | GAUCCGUUGGCGAAAUGGUAACGAGUCUCCCUCCUAAGGAGAAGCCUGCGGGUUCGAGUCCCGUACGGAACG [U2A U13A C24A A45C] | ≤ 0.5
14 | GAUCCGUAAGCGAAAUGGUAACGAGUCUCCCUCCUAAGGAGAAGCCUGCGGGUUCGAGUCCCGUACGGAACG [U2A U8A G9A U13A C24A A45C] | ≤ 0.5
15 | GAUCCGUUGGCGAAAUGGUAACGCGUCUUCCUCCAAAGGAGAAGACUGCGGGUUCGAGUUCCGUACGGAACG [U2A U13A C29U U35A C60U] | ≤ 0.5
16 | GCUCCGUUGGCGUGAUGGUAACGCGUCUACCUCCUAAGGAGAAGAGUGCGGGUUCGAGUCCCGUACGGAACG [U2C A14G C29A C46G] | ≤ 0.5
17 | GCUCCGUUGGCGUCAUGGUAACGCGUCUCCCUCCUAAGGCGAAGACUGCGGGUUCGAGUCCCGUACGGAACG [U2C A14C A40C] | ≤ 0.5
18 | GCUCCGUUGGCGUCAUGGUAACGCGUCUCCCUCCUAAGGGGAAGACUGCGGGUUCGAGUCCCGUACGGAACG [U2C A14C A40G] | 0.775
19 | GAUCCGUUGGCGUAAUGGUAACGCGUCUCCCACCUAAGGAGAAGACUGCGGGUUCGAGUCCGGUACGGAACG [U2A U32A C62G] | 0.509

Row | Variant | yeast fitness
20 | GAUCCGUGGGCGUAAUGGUAACGCGUCUCCCUGCUAAAGAGAAGACUGCGGGUUCGAGUCCCGUACGGAACG [U2A U8G C33G G38A] | ≤ 0.5
21 | GCUCCGUUGGCGUGAUGGUAACGCGUCUCCCUCCUAAGGAGAAGACUGCGGGUUCGAGUCCCGUACGGAACG [U2C A14G] | 0.863
22 | GAUCCGUUGGCGUAAUGGUAACGCGUCUCCCUCCUAAGGAGAAGACUGCGGGUUCGAGCCCCGUACGGAACG [U2A U59C] | 0.995
23 | GAUCCGUUGGCGUAAUGGUAACGCGUCACCCUCCUAAGGAGAAGACUGCGCGUUCGCGUCCCGUACGGAACG [U2A U28A G51C A57C] | ≤ 0.5
24 | GCUCCGUUGGCGUCGAGGUAACGCGUCUCCCUCCUAAGGAGAAGACUGCGGGUUCGAGUCCCGUACGGAACG [U2C A14C A15G U16A] | ≤ 0.5
25 | GCUCCGUUGGCGUCAUGGUAACGCGUCUCCAUCCUAAGGAGAAGACUGCGGGUUCGAGUCCCGUACGGAACG [U2C A14C C31A] | ≤ 0.5
26 | GCUCCGUUGGCGUCAUGGUAACGCGUCUCCCUCCUAAGAAGAAGACUGCGGGUUCGAGUCCCGUACGGAACG [U2C A14C G39A] | ≤ 0.5
27 | GAUCCGUUGGCGUAAUGGUAACGCGUCCCCCUCCUAAGGACAAGACUGCGGGUACGAGUCCCGUACGGAACG [U2A U28C G41C U54A] | 0.56
28 | GCUCCGUUGGCGUGAUGGUAAAGCGUAUUCCUCCUAAGGAGCAGACUGCGGGUUCGAGUCCCGUACGGAACG [U2C A14G C22A C27A C29U A42C] | ≤ 0.5
29 | GAUCCGUUGGCGUAAUGGUAACGCGUCACCCUCCUACGGAGAAGACUGCGGGUUCGAGUCCCGCGCGGAACG [U2A U28A A37C U64C A65G] | ≤ 0.5
30 | GAUCCGUUGGCGUAAGGGUAACGCGUCUCCCUCCUAAGGAGAAGACUGCCGGUUUGAGUGCCGUACGGGACG [U2A U16G G50C C55U C60G A69G] | ≤ 0.5
31 | GAUCCGUUGGCGUAAUGGACACGCGACUCCCUCCUAAGGAGAAGACUGCGGGUUCGAGUCCCGUACGGAACG [U2A U19A A20C U26A] | 0.578
32 | GAUCCGUUGGCGAAAUGGUAACGAGUCUCACUCCUAAGGAGAAGACUGCGGGUUCGAGUCCCGUACGGAACG [U2A U13A C24A C30A] | ≤ 0.5
33 | GAUCCGUUGGCGUAAUGGUAACGCGGCUCCCUCCUAAGGAGAAGACUGCGGGUUCGAGUCCCGUACGGAACG [U2A U26G] | 0.821
34 | GAUCCGUUGGCGUAAUGGUAACGCGCCUCCCUCCUAAGGAGAAGACUGCGGGUUCGAGUCCCGUACGGAACG [U2A U26C] | 0.934
35 | GAUCCGUCGGCGUAAUGGUAACGGGUCUCCCUCCUAAGGAGAUGAUUGCGGGUUCGAGUCCCGUACGGAACG [U2A U8C C24G A43U C46U] | ≤ 0.5
36 | GAUCCGUUGGCGUAAUGGUAACGCGUCACCCUCCUAAGGAGAAGACUGCGGGUUGGAGUCCCGUACGGAGCG [U2A U28A C55G A70G] | ≤ 0.5
37 | GAUCCGUUGGCGUAAGGGUAACGCGUGUCCCUCCUAAGGAGAAGACUGGGGGUUCGAGUCCCGUACUGAACG [U2A U16G C27G C49G G67U] | ≤ 0.5
